The list is not random: actives were taken first. Their share in the collection is about 1.7%.
IDE act = human IDE activators in live cells, primary screen, fluorescence polarization, HEK cells, FAbeta-B substrate | activation, % at 5.96 µM | FAbeta-B cleavage; 0% vehicle, 100% cell-free pure enzyme wells | hit rate 0.073% among 340,000;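 active = activation above the mean of all tested compounds plus 3 SD, set per screening campaign, cut at about 17% in these data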
CSN deneddyl inh = inhibitors of CSN-mediated cullin deneddylation, primary screen, biochemical, fluorescence polarization, uHTS | Purified CSN, SCF-Nedd8-OG deneddylation | inhibition, % at 12.5 µM | hit rate 0.38% among 360,000 | COP9 signalosome complex subunit 5 (Homo sapiens), Q92905;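 active = pattern-corrected inhibition above about 35%, with an unprinted fluorescence ratio check between 0.5 and 1.5, limit read from the data, passing the limit was not always enough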;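 also: 0% = enzyme with substrate and 100% = substrate without enzyme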
Target sequence (Q92905 whole entry, looked up, one chain of several): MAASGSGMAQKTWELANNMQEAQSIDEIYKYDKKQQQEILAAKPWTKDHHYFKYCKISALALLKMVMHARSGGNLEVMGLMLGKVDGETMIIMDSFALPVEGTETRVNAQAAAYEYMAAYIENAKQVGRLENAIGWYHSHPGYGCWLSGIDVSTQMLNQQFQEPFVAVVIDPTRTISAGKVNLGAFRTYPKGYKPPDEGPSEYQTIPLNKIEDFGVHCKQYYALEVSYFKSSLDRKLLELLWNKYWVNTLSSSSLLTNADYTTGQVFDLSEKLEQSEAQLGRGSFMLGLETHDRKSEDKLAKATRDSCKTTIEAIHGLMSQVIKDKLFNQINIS
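Assay system: Purified human Csn5 enzyme expressed in HEK293T cells | Amount: Enzyme 0.24 nM | Measured by: Fluorescence polarization readout | Medium: Tris/NaCl/DTT buffer, pH 7.5 | Compound dosing: One concentration, 12.5 µM, 0.25% DMSO | Times: 90 min incubation of compound, enzyme and substrate at room temperature | Control set: no-enzyme wells high, enzyme-with-substrate wells low | Read-out: % inhibition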
IDE inh = human IDE inhibitors in live cells, primary screen, fluorescence polarization, HEK cells, FAbetaB substrate | Insulin-degrading enzyme (Homo sapiens), P14735 | FAbetaB cleavage | inhibition, % at 5.59 µM | hit rate 0.41% among 320,000;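 active = percent inhibition above the average of all tested compounds plus 3 SD, set per screening campaign, cut at about 16% in these data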;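 also: IDE supplied by intact live HEK cells; FP after avidin binding of uncleaved biotin substrate so inhibition keeps polarization high; 0% = DMSO wells and 100% = 60 µM reference IDE inhibitor Ii1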
HNF4A DNA FP = change in binding of human HNF4A to DNA, primary screen, biochemical, fluorescence polarization, FITC-DNA. Hepatocyte nuclear factor 4-alpha (Homo sapiens), P41235. 1 h. activity change, % at 10 µM. hit rate 0.3% among 360,000. AID 1224865, 2016; in the data active = activity change above about 30%, passing the limit was not always enough
TbMetRS inhib = T. brucei MetRS inhibitors, primary screen, biochemical, luminescence | methionyl-tRNA synthetase (Trypanosoma brucei brucei) | purified T. brucei MetRS, ATP depletion, Kinase-Glo luminescence | inhibition, % at 11.9 µM | hit rate 0.4% among 360,000;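 active = inhibition above a per-plate cutoff of the control wells' mean inhibition plus 3 SD, cut at about 5.5% in these data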;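 also: 0% = DMSO wells median and 100% = median of wells with control inhibitor compound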
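Dosing: 11.9 µM compound single dose, 0.9% DMSO; Assay system: purified T. brucei MetRS enzyme; Measured by: Kinase-Glo luciferase luminescence reporting remaining unconsumed ATP; Schedule: 15 min plus 2 h at 25 °C.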
TPT1 inhibitor = Candida albicans TPT1 enzyme inhibitors, primary screen, biochemical, fluorescence polarization; recombinant caTPT1, FP RNA substrate dephosphorylation; inhibition, % at 5 µM; hit rate 0.81% among 300,000;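 active = inhibition above the mean of all tested compounds plus 3 SD, set per screening campaign, cut at about 24% in these data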;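 also: plate controls were DMSO alone for no effect and ferristatin control at 100 nM for full effect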
* hit, by the source's call; . = no result shown.

SMILES	IDE act	CSN deneddyl inh	IDE inh	HNF4A DNA FP	TbMetRS inhib	TPT1 inhibitor
CCCCCN(C(=O)CN1CCC(Cc2ccccc2)CC1)c1c(N)n(CCCC)c(=O)[nH]c1=O	4	11	2	37*	-1	5
O=C(CSc1nnc(-c2ccco2)o1)c1ccc[nH]1	5	38*	0	-3	-1	6
COc1ccc2c(c1)C=C(CN1CCN(C3CCCC3)C(CCO)C1)CO2 (stereo not given)	-2	-7	2	-1	1	3
Cc1ccc(-c2ccc(CCC(=O)O)n2-c2ccc(O)cc2)cc1	-5	1	9	-1	0	7
C[C@@]12CC(=O)NC1N(C(=O)c1ccccc1)C(c1ccccc1OC(=O)c1ccccc1)C2 (stereo not given in full)	2	0	-1	36*	-1	-2
COc1ccccc1N=NNc1ccccc1OC	.	3	.	9	0	.
COc1ccc(NC(=O)CSc2nc3[nH]ncc3c(=O)n2-c2ccccc2OC)cc1OC	-19	6	21*	-1	-1	2
CC1=Nc2ccccc2/C1=C/c1c(C)[nH]c2ccccc12	1	-4	.	4	0	.
COc1cc(/C=C2\SC(=S)N(NC(=O)c3ccccc3OC)C2=O)ccc1O	-68	5	.	48*	0	.
CC(C)C[C@H]1CNC(=S)N1C[C@H]1CCCN1C[C@H](CC(C)C)N1C[C@H](Cc2ccccc2)N(CCc2ccccc2)C1=S	.	110*	.	-1	0	.
CCn1c(Cc2ccc(OC)cc2)nnc1SCc1nc2ccccc2c(=O)[nH]1	0	-5	2	4	0	-1
NC(=O)c1c(N)[nH]c(C(=O)c2ccccc2)c1-c1ccccc1Br	.	108*	.	4	0	.
CCC1CCCCN1S(=O)(=O)c1ccc(S(=O)(=O)N2CCN(S(=O)(=O)CC)CC2)cc1 (stereo not given)	18*	4	6	2	0	-3
O=C1COc2ccc(C(=O)COC(=O)c3ccccc3[N+](=O)[O-])cc2N1	0	15	6	8	0	3
O=C(O)CSc1cc(C(=O)c2cc(F)ccc2O)cn2c(=O)c3c(-c4ccccc4)csc3nc12	-5	7	4	13	0	11
O=c1c2ccc(F)cc2sn1-c1ccccc1	.	-3	.	29*	0	.
CC(/C=C/c1ccc(N(C)C)cc1)=N\N=C1\NC(=O)CC(C(=O)Nc2ccccc2)S1 (stereo not given)	1	6	10	34*	1	19
CC1=CC(=C2N=C(c3ccccc3)OC2=O)C=C(C)O1	3	62*	2	0	-1	-5
CCCCCN(C(=O)CCC(=O)OC(C)C(=O)c1ccccc1)c1c(N)n(CCCC)c(=O)[nH]c1=O (stereo not given)	1	0	-4	6	0	-3
COC(=O)CCCCC1SCC2NC(=O)NC21 (stereo not given)	-6	-2	2	0	-1	2
Fc1ccc2[nH]c3c(N4CCN(C5CCCCC5)CC4)ncnc3c2c1	.	.	20*	.	.	0
NC(=O)CC(NC(=O)Cc1cccc2ccccc12)c1ccc(NC2CCCC2)c([N+](=O)[O-])c1 (stereo not given)	1	-2	.	7	0	.
CCOC(=O)Cc1csc(NC(=O)c2sc3nc4c(C)cc(C)cc4cc3c2N)n1	-10	4	4	40*	0	12
CC(C)CN(CC(C)C)C1=N/C(=C\c2ccco2)C(=O)N1c1ccccc1	3	39*	7	1	-2	10
CCOC(=O)c1c(CSC(=N)N)n(-c2ccc(C)cc2)c2cc(Br)c(OC(C)=O)cc12	18*	0	2	0	-1	-7
COc1ccc2[nH]c(=O)c(CN(Cc3cccs3)C(=S)Nc3cccc(C)c3)cc2c1	6	-5	-4	-1	-2	-1
CC(=O)c1ccc(N2CCN(C(=O)C(=O)c3c(C)[nH]c4ccccc34)CC2)cc1	3	1	2	0	4	-3
NC(=S)c1cc2ccc(O)cc2oc1=O	-5	46*	.	34	-1	.

Source: PubChem
